According to ChEMBL document CHEMBL1221386, “Synthesis and pharmacological evaluation of 3-aryl-3-azolylpropan-1-amines as selective triple serotonin/norepinephrine/dopamine reuptake inhibitors” (Bioorg Med Chem Lett, 2010):

How the values were obtained:
Cytochrome P450 2C9 = Cytochrome P450 2C9 (Homo sapiens, UniProt P11712); assay: Inhibition of CYP2C9; format: ADME
Mus musculus [1] = assay: Antidepressant activity in mouse assessed as change in locomotion at 150 mg/kg, po; format: functional
In short: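 Spontaneous locomotor activity in mice measured 1 h after oral dosing. Expressed relative to the control group set at 100%.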

[2] = molecular target: T1, Sodium-dependent dopamine transporter (Homo sapiens, UniProt Q01959); assay: Inhibition of dopamine reuptake at human dopamine transporter expressed in CHO cells; format: cell-based
T1 sequence (Q01959 whole entry): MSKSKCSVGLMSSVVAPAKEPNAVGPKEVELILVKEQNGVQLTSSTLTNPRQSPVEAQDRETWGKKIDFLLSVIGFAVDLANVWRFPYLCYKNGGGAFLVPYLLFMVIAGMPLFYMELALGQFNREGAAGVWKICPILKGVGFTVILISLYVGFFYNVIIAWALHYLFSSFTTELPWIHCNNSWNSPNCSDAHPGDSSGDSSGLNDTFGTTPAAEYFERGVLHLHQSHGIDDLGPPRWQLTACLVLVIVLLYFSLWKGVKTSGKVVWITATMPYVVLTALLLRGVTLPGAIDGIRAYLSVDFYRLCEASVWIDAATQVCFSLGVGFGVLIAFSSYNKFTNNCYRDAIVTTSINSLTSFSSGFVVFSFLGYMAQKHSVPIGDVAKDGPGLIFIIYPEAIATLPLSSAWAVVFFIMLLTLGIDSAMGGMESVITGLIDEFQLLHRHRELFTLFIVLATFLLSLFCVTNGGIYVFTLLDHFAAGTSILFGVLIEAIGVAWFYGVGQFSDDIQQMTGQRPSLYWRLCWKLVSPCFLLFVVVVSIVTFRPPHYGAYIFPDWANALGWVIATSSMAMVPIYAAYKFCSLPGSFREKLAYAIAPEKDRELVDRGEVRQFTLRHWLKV
In short: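 CHO-K1 cells stably expressing human DAT, assayed for [3H]DA uptake in duplicate. Nomifensine served as standard. IC50 determined.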

[3] = AUC in rat at 10 mg/kg, po; format: ADME, organism-based; design: dose 10 mg/kg, route oral; details: plasma
Cytochrome P450 2D6 = Cytochrome P450 2D6 (Homo sapiens, UniProt P10635); assay: Inhibition of CYP2D6; format: ADME
Cytochrome P450 2D6, sequence (P10635 whole entry): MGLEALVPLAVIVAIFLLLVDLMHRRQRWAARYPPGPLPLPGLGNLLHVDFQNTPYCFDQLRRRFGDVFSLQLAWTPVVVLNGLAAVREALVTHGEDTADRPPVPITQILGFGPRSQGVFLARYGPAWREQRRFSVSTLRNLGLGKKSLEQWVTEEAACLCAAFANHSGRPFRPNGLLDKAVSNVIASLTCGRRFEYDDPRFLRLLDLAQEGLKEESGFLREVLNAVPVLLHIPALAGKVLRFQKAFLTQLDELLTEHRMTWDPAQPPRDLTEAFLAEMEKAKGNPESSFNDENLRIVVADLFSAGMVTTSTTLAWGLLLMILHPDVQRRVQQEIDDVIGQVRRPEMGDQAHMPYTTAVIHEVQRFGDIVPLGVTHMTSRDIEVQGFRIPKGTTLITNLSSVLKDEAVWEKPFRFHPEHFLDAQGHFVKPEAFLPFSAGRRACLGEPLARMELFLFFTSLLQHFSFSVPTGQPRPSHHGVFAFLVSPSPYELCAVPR

[4] = Half life in rat at 10 mg/kg, iv; format: ADME, organism-based; design: dose 10 mg/kg, route intravenous; details: in vivo
Mus musculus [5] = assay: Potentiation of […]-induced serotonin syndrome like behavior in po dosed mouse; format: functional; details: read-out: MED
In short: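 Mice, oral dosing. For serotonin potentiation, 5-hydroxytryptophan (5-HTP, serotonin precursor) is given to induce serotonin syndrome-like head twitch/stereotypy counts. Response is expressed as % potentiation relative to control group (0%). Minimal effective dose is the lowest dose reaching p <0.05. Doses are in mg/kg.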

[6] = molecular target: T2, Sodium-dependent noradrenaline transporter (Homo sapiens, UniProt P23975); assay: Inhibition of norepinephrine reuptake at human NET expressed in MDCK cells at 100 nM
T2 sequence (P23975 whole entry): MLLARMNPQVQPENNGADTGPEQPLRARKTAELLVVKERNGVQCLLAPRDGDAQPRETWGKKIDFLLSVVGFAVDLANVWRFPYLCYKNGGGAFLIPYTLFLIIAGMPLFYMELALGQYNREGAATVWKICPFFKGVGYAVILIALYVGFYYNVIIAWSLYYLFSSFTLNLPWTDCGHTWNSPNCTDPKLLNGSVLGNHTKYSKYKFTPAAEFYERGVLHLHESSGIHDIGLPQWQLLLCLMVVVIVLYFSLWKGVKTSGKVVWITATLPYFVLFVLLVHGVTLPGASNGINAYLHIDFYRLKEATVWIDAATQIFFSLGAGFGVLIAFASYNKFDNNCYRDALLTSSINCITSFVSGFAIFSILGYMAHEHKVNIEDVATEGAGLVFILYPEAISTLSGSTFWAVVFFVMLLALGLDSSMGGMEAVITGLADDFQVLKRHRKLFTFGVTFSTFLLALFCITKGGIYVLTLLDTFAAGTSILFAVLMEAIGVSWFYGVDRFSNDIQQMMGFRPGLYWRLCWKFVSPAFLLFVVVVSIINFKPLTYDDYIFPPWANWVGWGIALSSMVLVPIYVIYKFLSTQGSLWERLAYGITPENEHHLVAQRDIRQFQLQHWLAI

[7] = Half life in rat liver microsomes; format: ADME, Microsome
In short: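 Metabolic stability in human or rat liver microsomes. Half-lives measurable up to 60 min.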

Mus musculus [8] = assay: Antidepressant activity in po dosed mouse assessed as reduction of mobility time by forced swimming test; format: functional
In short: (§1)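 Mouse forced swimming test with oral dosing. Read-out is immobility time, expressed as % reduction of immobility. Minimal effective dose is the lowest dose with p <0.05. ED50 is given with 95% confidence limits. Doses are in mg/kg.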

[9] = molecular target: T3, Sodium-dependent serotonin transporter (Homo sapiens, UniProt P31645); assay: Inhibition of serotonin reuptake at human SERT expressed in HEK293 cells at 100 nM
Target sequence in this assay (P31645 whole entry, looked up): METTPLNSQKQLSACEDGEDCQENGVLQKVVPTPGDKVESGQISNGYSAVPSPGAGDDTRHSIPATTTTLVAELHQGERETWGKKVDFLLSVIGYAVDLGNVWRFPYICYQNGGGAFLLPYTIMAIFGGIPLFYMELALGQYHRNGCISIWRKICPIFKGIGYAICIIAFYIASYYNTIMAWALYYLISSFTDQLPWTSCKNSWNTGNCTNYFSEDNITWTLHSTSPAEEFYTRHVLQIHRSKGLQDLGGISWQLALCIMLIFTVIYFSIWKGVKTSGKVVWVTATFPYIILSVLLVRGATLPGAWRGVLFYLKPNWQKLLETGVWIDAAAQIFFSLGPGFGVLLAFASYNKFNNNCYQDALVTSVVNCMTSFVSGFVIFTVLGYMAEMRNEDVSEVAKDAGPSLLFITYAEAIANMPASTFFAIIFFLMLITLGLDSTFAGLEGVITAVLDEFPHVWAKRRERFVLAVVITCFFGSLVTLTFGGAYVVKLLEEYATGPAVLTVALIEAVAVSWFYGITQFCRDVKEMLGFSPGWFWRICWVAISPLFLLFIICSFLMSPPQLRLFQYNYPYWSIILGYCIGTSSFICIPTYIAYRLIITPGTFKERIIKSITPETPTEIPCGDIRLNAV

Mus musculus [10] = assay: Antidepressant activity in mouse assessed as reduction of mobility time at 3 mg/kg, po by tail suspension test; format: functional; design: scale not given: the % may be the effect or the level left
In short: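 Mouse tail suspension test run as an oral dose–response. Read-out is percent reduction of immobility time; minimal effective dose taken at p<0.05.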

Mus musculus [11] = assay: Anxiolytic activity in mouse assessed as inhibition of marble buried at 30 mg/kg, ip by marble burying test; format: functional; details: route intraperitoneal
[12] = Cmax in rat at 10 mg/kg, po; format: ADME, organism-based; design: dose 10 mg/kg, route oral; details: in vivo
[13] = Oral bioavailability in rat at 10 mg/kg; format: ADME, organism-based; details: in vivo
[14] = molecular target: T4, 5-hydroxytryptamine receptor 2C (Homo sapiens) (UniProt P28335); assay: Inhibition of 5HT2C receptor at 10 uM
T4 sequence (whole entry): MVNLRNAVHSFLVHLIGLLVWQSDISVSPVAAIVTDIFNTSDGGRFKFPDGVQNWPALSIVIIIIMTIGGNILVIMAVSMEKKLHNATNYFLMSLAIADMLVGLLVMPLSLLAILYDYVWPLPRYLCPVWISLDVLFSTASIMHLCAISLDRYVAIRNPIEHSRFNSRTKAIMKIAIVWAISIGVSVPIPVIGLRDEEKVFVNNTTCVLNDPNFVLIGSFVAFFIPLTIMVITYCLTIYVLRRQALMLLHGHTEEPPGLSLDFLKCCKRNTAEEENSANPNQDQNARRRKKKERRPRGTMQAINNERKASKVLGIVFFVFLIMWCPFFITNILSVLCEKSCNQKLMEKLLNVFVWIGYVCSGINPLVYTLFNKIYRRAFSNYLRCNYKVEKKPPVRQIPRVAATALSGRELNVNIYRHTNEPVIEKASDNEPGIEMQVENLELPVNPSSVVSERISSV

Cytochrome P450 1A2 = molecular target: T5, Cytochrome P450 1A2 (Homo sapiens, UniProt P05177); assay: Inhibition of CYP1A2; format: ADME
T5 sequence (P05177 whole entry): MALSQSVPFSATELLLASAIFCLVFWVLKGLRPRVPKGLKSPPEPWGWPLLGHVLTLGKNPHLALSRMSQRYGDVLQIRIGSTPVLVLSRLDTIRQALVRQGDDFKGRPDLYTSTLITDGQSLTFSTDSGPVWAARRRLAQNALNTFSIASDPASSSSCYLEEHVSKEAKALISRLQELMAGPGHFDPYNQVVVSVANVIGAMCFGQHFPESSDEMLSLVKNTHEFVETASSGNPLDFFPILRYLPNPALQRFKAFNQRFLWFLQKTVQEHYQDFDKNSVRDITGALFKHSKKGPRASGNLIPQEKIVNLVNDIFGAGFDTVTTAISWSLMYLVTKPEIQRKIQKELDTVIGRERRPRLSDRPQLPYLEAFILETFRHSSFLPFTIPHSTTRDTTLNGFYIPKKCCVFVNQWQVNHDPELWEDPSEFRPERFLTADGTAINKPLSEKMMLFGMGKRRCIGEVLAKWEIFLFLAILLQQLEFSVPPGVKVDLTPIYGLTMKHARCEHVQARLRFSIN

[15] = molecular target: T1, Sodium-dependent dopamine transporter; assay: Inhibition of dopamine reuptake at human dopamine transporter expressed in CHO cells at 100 nM
[16] = molecular target: T3, Sodium-dependent serotonin transporter; assay: Inhibition of serotonin reuptake at human SERT expressed in HEK293 cells; format: cell-based
Target sequence in this assay (P31645 whole entry): as the sequence (P31645 whole entry, looked up) above

Mus musculus [17] = assay: Antidepressant activity in mouse assessed as change in locomotion at 90 mg/kg, po; format: functional
[18] = Clearance in rat at 10 mg/kg, iv; format: ADME, organism-based; design: dose 10 mg/kg, route intravenous; details: in vivo
Mus musculus [19] = assay: Antidepressant activity in mouse assessed as change in locomotion at 30 mg/kg, po; format: functional
[20] = AUC (0 to infinity) in rat at 10 mg/kg, po; format: ADME, organism-based; design: dose 10 mg/kg, route oral, time infinity; details: plasma
[21] = Cmax in rat at 10 mg/kg, iv; format: ADME, organism-based; design: dose 10 mg/kg, route intravenous; details: in vivo
[22] = molecular target: T2, Sodium-dependent noradrenaline transporter; assay: Inhibition of norepinephrine reuptake at human NET expressed in MDCK cells; format: cell-based
Mus musculus [23] = assay: Antidepressant activity in po dosed mouse assessed as reduction of mobility time by tail suspension test; format: functional; details: read-out: MED
In short: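 Mouse tail suspension test with oral dose–response. Read-out is immobility time, reported as % reduction of immobility. Minimal effective dose is the lowest dose giving p <0.05. Doses are in mg/kg.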

[24] = molecular target: Muscarinic acetylcholine receptor M3 (Homo sapiens) (UniProt P20309); assay: Inhibition of muscarinic M3 receptor at 10 uM
Muscarinic acetylcholine receptor M3 (Homo sapiens), sequence (P20309 whole entry, looked up): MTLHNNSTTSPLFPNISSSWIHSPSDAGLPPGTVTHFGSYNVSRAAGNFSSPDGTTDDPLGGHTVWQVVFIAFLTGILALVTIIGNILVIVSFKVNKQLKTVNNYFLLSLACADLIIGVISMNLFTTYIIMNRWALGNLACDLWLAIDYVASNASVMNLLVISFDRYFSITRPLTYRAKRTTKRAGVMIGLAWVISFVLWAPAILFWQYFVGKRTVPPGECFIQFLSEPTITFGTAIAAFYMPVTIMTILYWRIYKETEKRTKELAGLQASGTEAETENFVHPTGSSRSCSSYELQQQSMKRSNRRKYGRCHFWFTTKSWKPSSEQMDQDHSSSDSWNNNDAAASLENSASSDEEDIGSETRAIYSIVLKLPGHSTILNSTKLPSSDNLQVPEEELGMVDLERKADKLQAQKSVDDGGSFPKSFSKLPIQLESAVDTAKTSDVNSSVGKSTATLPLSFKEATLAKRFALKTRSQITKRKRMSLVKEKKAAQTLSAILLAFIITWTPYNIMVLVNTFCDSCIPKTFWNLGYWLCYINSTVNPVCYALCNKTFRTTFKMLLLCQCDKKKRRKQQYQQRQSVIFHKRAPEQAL

[25] = AUC in rat at 10 mg/kg, iv; format: ADME, organism-based; design: dose 10 mg/kg, route intravenous; details: plasma
Mus musculus [26] = assay: Antidepressant activity in mouse assessed as reduction of mobility time by forced swimming test at 10 mg/kg, po; format: functional; design: scale not given: the % may be the effect or the level left; in short: as §1

Cytochrome P450 2C9, sequence (P11712 whole entry): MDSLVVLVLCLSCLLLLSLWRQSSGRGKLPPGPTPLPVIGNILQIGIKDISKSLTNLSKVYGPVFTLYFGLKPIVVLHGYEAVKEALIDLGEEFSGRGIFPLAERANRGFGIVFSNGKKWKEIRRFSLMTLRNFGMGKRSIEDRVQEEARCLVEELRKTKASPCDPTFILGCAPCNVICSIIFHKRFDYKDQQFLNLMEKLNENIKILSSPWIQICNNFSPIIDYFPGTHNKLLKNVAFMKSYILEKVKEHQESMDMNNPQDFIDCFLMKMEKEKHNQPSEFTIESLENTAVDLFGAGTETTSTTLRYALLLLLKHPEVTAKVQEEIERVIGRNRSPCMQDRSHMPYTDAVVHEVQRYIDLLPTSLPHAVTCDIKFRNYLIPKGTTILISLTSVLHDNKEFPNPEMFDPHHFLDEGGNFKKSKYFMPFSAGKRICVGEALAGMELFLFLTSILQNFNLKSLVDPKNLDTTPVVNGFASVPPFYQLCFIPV

For `CNCC[C@@H](c1ccc(Cl)c(Cl)c1)n1nnc(C)n1`, the IC50 (Cytochrome P450 2C9) was over 10000 nM, the Activity (Mus musculus [1]) was 134% and the IC50 [2] was 58 nM. The AUC [3] was 1280 ng·h/mL, the IC50 (Cytochrome P450 2D6) was 6900 nM and the half-life [4] was 3.12 h. The minimal effective dose (Mus musculus [5]) was 30 mg/kg, the inhibition [6] was 84% and the half-life [7] was 0.933 h. It also gave an ED50 (Mus musculus [8]) of 22.2 mg/kg, a minimal effective dose (Mus musculus [8]; read-out: MED) of 10 mg/kg and an inhibition [9] of 43%. It also gave an Activity (Mus musculus [10]) of 59.6%, an inhibition in vivo at 30 mg/kg (Mus musculus [11]) of 94.4% and a Cmax [12] of 334 ng/mL. It also gave a bioavailability [13] of 43.2%, an inhibition [14] of 66% and an IC50 (Cytochrome P450 1A2) of over 10000 nM. The inhibition [15] was 62%, the IC50 [16] was 143 nM and the Activity (Mus musculus [17]) was 142%. For the same compound, the clearance [18] was 42 mL/min/kg, the Activity (Mus musculus [19]) was 92% and the AUC(0-inf) [20] was 1790 ng·h/mL. The Cmax [21] was 3830 ng/mL, the IC50 [22] was 19.8 nM and the minimal effective dose (Mus musculus [23]) was 3 mg/kg. For the same compound, the inhibition [24] was under 20%, the AUC [25] was 3830 ng·h/mL and the Activity (Mus musculus [26]) was 14.9%.
